We go through 24 molecules from ChEMBL document CHEMBL4680159, “Novel modified leucine and phenylalanine dipeptides modulate viability and attachment of cancer cells” (2020).

For assay [1], the system named is K562. As to the kind of experiment: Antiproliferative activity against human K562 cells assessed as growth inhibition measured after 72 hrs by calcein AM dye-based fluorescence assay. In kind it is functional. A digest of the protocol: (§1)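 Cells exposed to three-fold compound dilutions in triplicate for 72 h. Calcein AM then added and live-cell fluorescence read at 485/538 nm (ex/em). GI50 taken from dose-response curves. Values from at least triplicate measurements.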

Assay [2] relates to CCRF-CEM. As to the kind of experiment: Antiproliferative activity against human CEM cells assessed as growth inhibition measured after 72 hrs by calcein AM dye-based fluorescence assay. It counts as functional. A digest of the protocol: as §1
Assay [3] relates to G-361. As to the kind of experiment: Antiproliferative activity against human G361 cells assessed as growth inhibition measured after 72 hrs by calcein AM dye-based fluorescence assay. It counts as functional. A digest of the protocol:
as §1

In assay [4] the test system is MCF7. As to the kind of experiment: Antiproliferative activity against human MCF7 cells assessed as growth inhibition measured after 72 hrs by calcein AM dye-based fluorescence assay. It counts as functional. In outline: as §1
The subject of assay [5] is HCT-116. As to the kind of experiment: Antiproliferative activity against human HCT116 cells assessed as growth inhibition measured after 72 hrs by calcein AM dye-based fluorescence assay. It counts as functional. In outline: as §1
The test system of assay [6] is HCT-116. The assay is described as follows: Antiproliferative activity against human HCT-116 cells assessed as increase in cell death at 25 uM measured after 24 hrs by IncuCyte live-cell imaging analysis. In kind it is functional, cell-based. A digest of the protocol: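 HCT-116 cells plated at 10 000 cells/well and exposed to compounds at 25 µM for 24 h. Cell membrane integrity/death followed in real time by live-cell imaging with a Cytotox Red reagent.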

Calls of active or inactive are those of the source. No cut-off for these calls is given here.

Usually GI50 stands for the concentration that inhibits growth by half. With `O=C(N[C@@H](Cc1ccccc1)C(=O)Nc1ccc(C(F)(F)F)cc1)c1cc(Cl)ccc1O`, the results for the GI50 in assay [1] and in assay [2] were 5.2 µM and 4.5 µM, respectively.
On the same counts, the results for `CC(C)C[C@H](NC(=O)c1cc(Cl)ccc1O)C(=O)Nc1ccc(C(F)(F)F)cc1` are 5 µM and 5 µM.
Consider `O=C(N[C@@H](Cc1ccccc1)C(=O)N[C@@H](Cc1ccccc1)C(=O)Nc1ccc(C(F)(F)F)cc1)c1cc(Cl)ccc1OCc1ccccc1`, for which the GI50 is 12.7 µM in assay [1] and 11.3 µM in assay [2].
In the case of `CC(C)C[C@H](NC(=O)c1cc(Cl)ccc1OCc1ccccc1)C(=O)N[C@@H](CC(C)C)C(=O)Nc1ccc(Cl)c(Cl)c1`, the GI50 is greater than 100 µM in assay [1] and 56.4 µM in assay [2].
The corresponding values for `O=C(N[C@@H](Cc1ccccc1)C(=O)Nc1ccc(C(F)(F)F)cc1)c1cc(Cl)ccc1OCc1ccccc1` are greater than 50 µM and 31.5 µM.
As for `CC(C)C[C@H](NC(=O)c1cc(Cl)ccc1O)C(=O)N[C@@H](CC(C)C)C(=O)Nc1nccs1`, the values for the concentration for 50% growth inhibition (GI50) in assay [1] and in assay [2] were 31.1 µM and 19.7 µM, respectively.
As for `CC(C)C[C@H](NC(=O)c1cc(Cl)ccc1OCc1ccccc1)C(=O)N[C@@H](CC(C)C)C(=O)N1CCOCC1`, the GI50 in assay [1] is 21 µM; in assay [2] it was 20.1 µM.
For the molecule `CC(C)C[C@H](NC(=O)c1cc(Cl)ccc1OCc1ccccc1)C(=O)N[C@@H](CC(C)C)C(=O)NC1CCCCC1`, the GI50 is 19.8 µM in assay [1] and 9.8 µM in assay [2].
Consider `CC(C)C[C@H](NC(=O)c1cc(Cl)ccc1OCc1ccccc1)C(=O)N[C@@H](CC(C)C)C(=O)Nc1ccc(C(F)(F)F)cc1`, for which the figures for the GI50 in assay [1] and in assay [2] were 74.6 µM and 59.9 µM, respectively.
The corresponding values for `Cc1ccc(NC(=O)[C@H](CC(C)C)NC(=O)[C@H](CC(C)C)NC(=O)c2cc(Cl)ccc2OCc2ccccc2)cc1` are 87.7 µM and 52.8 µM.
In the case of `CC(C)C[C@H](NC(=O)c1cc(Cl)ccc1OCc1ccccc1)C(=O)Nc1ccc(C(F)(F)F)cc1`, the values for the GI50 in assay [1] and in assay [2] were greater than 50 µM and 35.4 µM, respectively.
On to `Cc1ccc(NC(=O)[C@H](CC(C)C)NC(=O)[C@H](CC(C)C)NC(=O)c2cc(Cl)ccc2O)cc1`, for which the GI50 is 30.7 µM in assay [1] and 13.2 µM in assay [2].
As to `CC(C)C[C@H](NC(=O)c1cc(Cl)ccc1OCc1ccccc1)C(=O)N[C@@H](CC(C)C)C(=O)Nc1ccccc1`, the GI50 is 71.2 µM in assay [1] and 48.9 µM in assay [2].
On the same counts, the results for `CC(C)C[C@H](NC(=O)c1cc(Cl)ccc1O)C(=O)N[C@@H](CC(C)C)C(=O)NC1CCCCC1` are 55.7 µM and 38.2 µM.
For `O=C(N[C@@H](Cc1ccccc1)C(=O)N[C@@H](Cc1ccccc1)C(=O)Nc1ccc(Cl)c(Cl)c1)c1cc(Cl)ccc1O`, the GI50 is 5.8 µM in assay [1]; 3.1 µM in assay [2]; 4.5 µM in assay [3]; 5.2 µM in assay [4]; 3 µM in assay [5].
As for `COc1ccc(NC(=O)[C@H](CC(C)C)NC(=O)[C@H](CC(C)C)NC(=O)c2cc(Cl)ccc2O)cc1`, the results for the GI50 in assay [1] and in assay [2] were 51 µM and 23.3 µM, respectively.
Turning to `COc1ccc(NC(=O)[C@H](CC(C)C)NC(=O)[C@H](CC(C)C)NC(=O)c2cc(Cl)ccc2OCc2ccccc2)cc1`, the GI50 is 68.3 µM in assay [1] and 53.2 µM in assay [2].
Regarding `CC(C)C[C@H](NC(=O)c1cc(Cl)ccc1O)C(=O)N[C@@H](CC(C)C)C(=O)Nc1ccc(Cl)c(Cl)c1`, the GI50 was 3.2 µM in assay [1]; 2.6 µM in assay [2]; 5.2 µM in assay [3]; 4.1 µM in assay [4]; 4 µM in assay [5]. Further, the outcome in assay [6] was inactive.
`CC(C)C[C@H](NC(=O)c1cc(Cl)ccc1O)C(=O)N[C@@H](CC(C)C)C(=O)Nc1ccc(C(F)(F)F)cc1`: the concentration for 50% growth inhibition (GI50) in assay [1] was 7.5 µM; in assay [2], 6.2 µM; in assay [3] it was 11.5 µM; in assay [4] it was 5.3 µM; in assay [5] it was 5.8 µM.
Regarding `CC(C)C[C@H](NC(=O)c1cc(Cl)ccc1O)C(=O)N[C@@H](CC(C)C)C(=O)N1CCOCC1`, the GI50 in assay [1] was greater than 50 µM; in assay [2], 54.9 µM.
Turning to `O=C(N[C@@H](Cc1ccccc1)C(=O)N[C@@H](Cc1ccccc1)C(=O)Nc1ccc(C(F)(F)F)cc1)c1cc(Cl)ccc1O`, the GI50 was 5.1 µM in assay [1]; 4.7 µM in assay [2]; 5.1 µM in assay [3]; 5.6 µM in assay [4]; 4.5 µM in assay [5].
As for `CC(C)C[C@H](NC(=O)c1cc(Cl)ccc1O)C(=O)N[C@@H](CC(C)C)C(=O)Nc1ccccc1`, the values for the GI50 in assay [1] and in assay [2] were 20.1 µM and 10.2 µM, respectively.
On to `CC(C)C[C@H](NC(=O)c1cc(Cl)ccc1OCc1ccccc1)C(=O)N[C@@H](Cc1ccccc1)C(=O)Nc1ccc(Cl)c(Cl)c1`, for which the results for the GI50 in assay [1] and in assay [2] were 57.5 µM and 45.4 µM, respectively.
On to `O=C(N[C@@H](Cc1ccccc1)C(=O)N[C@@H](Cc1ccccc1)C(=O)Nc1ccc(Cl)c(Cl)c1)c1cc(Cl)ccc1OCc1ccccc1`, for which the GI50 was 9.9 µM in assay [1] and 32.8 µM in assay [2].
